The source of these data is ChEMBL document CHEMBL5034016 (J Med Chem, 2021).

Where only a bound is given, the exact number is not on record here.

For one series, the system named is Enterovirus A71. The series is described as follows: Antiviral activity against Enterovirus A71 BrCr infected in human RD cells assessed as reduction in virus-induced cytopathic effect incubated for 3 days by MTS/PMS assay. Type of series: functional, organism-based. To be noted: Enterovirus A, 72 h. For orientation: Damage to the host cells serves as the signal in cytopathic effect assays.

Series [1] is described as follows: Cytotoxicity against human RD cells assessed as reduction in cell viability measured after 3 days by MTS/PMS assay. It is filed as cell-based. To be noted: time 3 day. Put shortly: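 Uninfected RD cells were treated with serial compound dilutions in the same 3-day setup as the antiviral assay. […] Multiple dose–response curves (>2) from >1 independent experiments.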

Series [2] is described as follows: Selectivity index, ratio of CC50 for human RD cells to EC50 for antiviral activity against Enterovirus A71 infected in human RD cells. It is filed as toxicity, cell-based. The following applies: read-out: Ratio CC50/EC50.
The subject of series [3] is Human immunodeficiency virus 1. The series is described as follows: Anti-HIV activity against HIV-1 NL4.3 infected in human MT4 cells assessed as reduction in virus-indued cytopathic effect preincubated with cells for 30 mins followed by viral infection and measured after 5 days by MTS assay. The following applies: Human immunodeficiency virus 1, NL4.3, MT4. It is filed as functional, organism-based. In short, it runs like this: (§1)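 MT-4 cells (1×10^6 cells/mL) were preincubated with compound for 30 min at 37 °C, then infected with cell-line-adapted NL4.3 or ROD dosed by TCID50 of the stock. After 5 days, CPE was scored microscopically and EC50 calculated from MTS/PES reduction (A490). Mean ± SD of at least three independent experiments.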

Series [4] concerns Human immunodeficiency virus 2. The series is described as follows: Anti-HIV activity against HIV-2 ROD infected in human MT4 cells assessed as reduction in virus-indued cytopathic effect preincubated with cells for 30 mins followed by viral infection and measured after 5 days by MTS assay. The following applies: Human immunodeficiency virus 2, ROD. It is filed as functional, organism-based. In short, it runs like this: as §1

Series [5] is described as follows: Cytotoxicity against human MT4 cells assessed as reduction in cell viability measured after 5 days by MTS/PES assay. It is filed as cell-based. To be noted: time 5 day. Put shortly:
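Uninfected MT-4 cells were exposed to compound for 5 days. Viability was read by MTS/PES (A490, formazan proportional to living cells). […] Mean ± SD of at least three independent experiments.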

In series [6] the test system is Human immunodeficiency virus 1. The series is described as follows: Inhibition of HIV-1 gp120 interaction with human CD4 assessed as inhibition of viral entry at 156 to […] by SPR analysis. The following applies: dose lower […], dose upper […]. (In general: In SPR one partner is held on a chip, and binding of the other changes the refractive index at the surface.)

Series [7] in a line: Inhibition of human mAb clone 2G12 binding to HIV1 gp120 expressed in human MT4 cells by flow cytometry analysis. It is filed as cell-based, Human immunodeficiency virus 1. Background: In flow cytometry, cells or beads pass a laser one at a time.
The nature of series [8]: Inhibition of human mAb clone 447-52D binding to HIV1 gp120 expressed in human MT4 cells by flow cytometry analysis. It is filed as cell-based, Human immunodeficiency virus 1.
A short description of series [9]: Inhibition of mouse mAb clone 9284 binding to HIV1 gp120 expressed in human MT4 cells by flow cytometry analysis. It is filed as cell-based, Human immunodeficiency virus 1.
Series [10] can be described thus: Inhibition of mouse mAb clone 9305 binding to HIV1 gp120 expressed in human MT4 cells by flow cytometry analysis. It is filed as cell-based, Human immunodeficiency virus 1.
In series [11] the test system is Enterovirus. The series is described as follows: Antiviral activity against Enterovirus A71 harbouring VP1 S184T mutant infected in human RD cells assessed as reduction in virus induced cytopathic effect incubated for 3 days by MTS/PMS assay. It is filed as functional, organism-based.
Series [12] concerns Enterovirus. The experiment in a line: Antiviral activity against Enterovirus A71 harbouring VP1 P246S mutant infected in human RD cells assessed as reduction in virus induced cytopathic effect incubated for 3 days by MTS/PMS assay. It is filed as functional, organism-based.
Series [13] relates to Enterovirus. The series is described as follows: Antiviral activity against Enterovirus A71 harbouring VP1 S184T/P246S double mutant infected in human RD cells assessed as reduction in virus induced cytopathic effect incubated for 3 days by MTS/PMS assay. Type of series: functional, organism-based.
Series [14] deals with Human immunodeficiency virus 1. The series is described as follows: Anti-HIV activity against HIV-1 NL4.3 infected in PHA-stimulated human PBMC expressing CXCR-4 assessed as inhibition of virus-indued cytopathogenic effect measured after 10 days by ELISA. Type of series: functional, organism-based. The following applies: Human immunodeficiency virus 1, NL4.3, PBMC, 240 h.

Series [15] deals with Human immunodeficiency virus 1. The series is described as follows: Anti-HIV activity against HIV-1 Ba-L infected in PHA-stimulated PBMC expressing CCR5 assessed as inhibition of virus-indued cytopathogenic effect measured after 10 days by ELISA. Type of series: functional, organism-based. To be noted: Human immunodeficiency virus 1, Ba-L, 240 h.

Broadly, the EC50 is the concentration needed to bring the measured effect to its halfway point. The term CC50 denotes the concentration giving 50% cytotoxicity. In the case of `O=C(CCC(CCC(=O)NC(Cc1c[nH]c2c(-c3ccc(C(=O)O)cc3)cccc12)C(=O)O)(CCC(=O)NC(Cc1c[nH]c2c(-c3ccc(C(=O)O)cc3)cccc12)C(=O)O)[N+](=O)[O-])NC(Cc1c[nH]c2c(-c3ccc(C(=O)O)cc3)cccc12)C(=O)O` (configuration not stated), the concentration giving a half-maximal response (EC50) worked out at 61.6 µM in the series with Enterovirus A71, 12 µM in series [3] and 49.7 µM in series [4]. The CC50 at 72 h in [1] was above 61 µM. Also, the selectivity ratio in series [2] is 1. Also, in [5], the CC50 at 120 h was above 100 µM.

As for `O=C(CCC(CCC(=O)NC(Cc1c[nH]c2c(-c3cc(C(=O)O)cc(C(=O)O)c3)cccc12)C(=O)O)(CCC(=O)NC(Cc1c[nH]c2c(-c3cc(C(=O)O)cc(C(=O)O)c3)cccc12)C(=O)O)[N+](=O)[O-])NC(Cc1c[nH]c2c(-c3cc(C(=O)O)cc(C(=O)O)c3)cccc12)C(=O)O` (configuration not stated), the selectivity ratio in series [2] was 63.

For orientation: inhibition means the share of the control response that was lost under treatment. What is called IC50 is the concentration that gives 50% inhibition. Lower therefore signals higher potency. Turning to `O=C(CCOCC(COCCC(=O)NC(Cc1c(-c2cc(C(=O)O)cc(C(=O)O)c2)[nH]c2ccccc12)C(=O)O)(COCCC(=O)NC(Cc1c(-c2cc(C(=O)O)cc(C(=O)O)c2)[nH]c2ccccc12)C(=O)O)COCCC(=O)NC(Cc1c(-c2cc(C(=O)O)cc(C(=O)O)c2)[nH]c2ccccc12)C(=O)O)NC(Cc1c(-c2cc(C(=O)O)cc(C(=O)O)c2)[nH]c2ccccc12)C(=O)O` (configuration not stated), in [6], the inhibition is 50%. Also, the IC50 in [7], in series [8], in [9] and in series [10] was above 100 µM throughout.

Regarding `O=C(CCC(CCC(=O)NC(Cc1c(-c2cc(C(=O)O)cc(C(=O)O)c2)[nH]c2ccccc12)C(=O)O)(CCC(=O)NC(Cc1c(-c2cc(C(=O)O)cc(C(=O)O)c2)[nH]c2ccccc12)C(=O)O)[N+](=O)[O-])NC(Cc1c(-c2cc(C(=O)O)cc(C(=O)O)c2)[nH]c2ccccc12)C(=O)O` (configuration not stated), in [2], the selectivity ratio stood at 203.

Regarding `O=C(CCOCC(COCCC(=O)NC(Cc1c(-c2ccc(C(=O)O)cc2)[nH]c2c(-c3ccc(C(=O)O)cc3)cccc12)C(=O)O)(COCCC(=O)NC(Cc1c(-c2ccc(C(=O)O)cc2)[nH]c2c(-c3ccc(C(=O)O)cc3)cccc12)C(=O)O)COCCC(=O)NC(Cc1c(-c2ccc(C(=O)O)cc2)[nH]c2c(-c3ccc(C(=O)O)cc3)cccc12)C(=O)O)NC(Cc1c(-c2ccc(C(=O)O)cc2)[nH]c2c(-c3ccc(C(=O)O)cc3)cccc12)C(=O)O` (configuration not stated), the selectivity ratio in series [2] stood at 667.

Consider `O=C(CCOCC(COCCC(=O)NC(Cc1c[nH]c2c(-c3cc(C(=O)O)cc(C(=O)O)c3)cccc12)C(=O)O)(COCCC(=O)NC(Cc1c[nH]c2c(-c3cc(C(=O)O)cc(C(=O)O)c3)cccc12)C(=O)O)COCCC(=O)NC(Cc1c[nH]c2c(-c3cc(C(=O)O)cc(C(=O)O)c3)cccc12)C(=O)O)NC(Cc1c[nH]c2c(-c3cc(C(=O)O)cc(C(=O)O)c3)cccc12)C(=O)O` (configuration not stated), for which the selectivity ratio in series [2] was 157.

In the case of `O=C(CCC(CCC(=O)NC(Cc1c(-c2cc(C(=O)O)cc(C(=O)O)c2)[nH]c2c(-c3cc(C(=O)O)cc(C(=O)O)c3)cccc12)C(=O)O)(CCC(=O)NC(Cc1c(-c2cc(C(=O)O)cc(C(=O)O)c2)[nH]c2c(-c3cc(C(=O)O)cc(C(=O)O)c3)cccc12)C(=O)O)[N+](=O)[O-])NC(Cc1c(-c2cc(C(=O)O)cc(C(=O)O)c2)[nH]c2c(-c3cc(C(=O)O)cc(C(=O)O)c3)cccc12)C(=O)O` (configuration not stated), the concentration for a half-maximal effect (EC50) with Enterovirus A71 is 0.2 µM; in [3], 0.04 µM; in series [4] it was 0.07 µM. Moreover, the 50% cytotoxic concentration (CC50) at 72 h in series [1] is above 100 µM. The selectivity ratio in series [2] worked out at 526. In addition, in series [5], the CC50 at 120 h was above 100 µM.

For `CCOC(=O)c1ccc(OCCC2CCN(c3ccc(C)nn3)CC2)cc1` [PIRODAVIR], the selectivity ratio in series [2] was 333.

For the molecule `O=C(CCOCC(COCCC(=O)NC(Cc1c[nH]c2c(-c3ccc(C(=O)O)cc3)cccc12)C(=O)O)(COCCC(=O)NC(Cc1c[nH]c2c(-c3ccc(C(=O)O)cc3)cccc12)C(=O)O)COCCC(=O)NC(Cc1c[nH]c2c(-c3ccc(C(=O)O)cc3)cccc12)C(=O)O)NC(Cc1c[nH]c2c(-c3ccc(C(=O)O)cc3)cccc12)C(=O)O` (configuration not stated), the selectivity ratio in series [2] was found to be 60.

With `O=C(CCC(CCC(=O)N[C@H](Cc1c[nH]c2ccccc12)C(=O)O)(CCC(=O)N[C@H](Cc1c[nH]c2ccccc12)C(=O)O)NC(=O)CCOCC(COCCC(=O)NC(CCC(=O)N[C@H](Cc1c[nH]c2ccccc12)C(=O)O)(CCC(=O)N[C@H](Cc1c[nH]c2ccccc12)C(=O)O)CCC(=O)N[C@H](Cc1c[nH]c2ccccc12)C(=O)O)(COCCC(=O)NC(CCC(=O)N[C@H](Cc1c[nH]c2ccccc12)C(=O)O)(CCC(=O)N[C@H](Cc1c[nH]c2ccccc12)C(=O)O)CCC(=O)N[C@H](Cc1c[nH]c2ccccc12)C(=O)O)COCCC(=O)NC(CCC(=O)N[C@H](Cc1c[nH]c2ccccc12)C(=O)O)(CCC(=O)N[C@H](Cc1c[nH]c2ccccc12)C(=O)O)CCC(=O)N[C@H](Cc1c[nH]c2ccccc12)C(=O)O)N[C@H](Cc1c[nH]c2ccccc12)C(=O)O`, the half-maximal effective concentration (EC50) stood at 0.3 µM with Enterovirus A71, 2 µM with Enterovirus [11], 4.7 µM in the series with Enterovirus [12] and 8.9 µM in the series with Enterovirus [13]. For the same molecule, in series [1], the 50% cytotoxic concentration (CC50) at 72 h came to 24.9 µM.

As for `O=C(CCC(CCC(=O)NC(Cc1c[nH]c2c(-c3cccc(C(=O)O)c3)cccc12)C(=O)O)(CCC(=O)NC(Cc1c[nH]c2c(-c3cccc(C(=O)O)c3)cccc12)C(=O)O)[N+](=O)[O-])NC(Cc1c[nH]c2c(-c3cccc(C(=O)O)c3)cccc12)C(=O)O` (configuration not stated), in series [2], the selectivity ratio amounted to 1.

Regarding `O=C(CCOCC(COCCC(=O)NC(Cc1c[nH]c2c(-c3cccc(C(=O)O)c3)cccc12)C(=O)O)(COCCC(=O)NC(Cc1c[nH]c2c(-c3cccc(C(=O)O)c3)cccc12)C(=O)O)COCCC(=O)NC(Cc1c[nH]c2c(-c3cccc(C(=O)O)c3)cccc12)C(=O)O)NC(Cc1c[nH]c2c(-c3cccc(C(=O)O)c3)cccc12)C(=O)O` (configuration not stated), the selectivity ratio in series [2] was found to be 20.

As to `Cc1nnc(C(C)C)n1[C@H]1C[C@H]2CC[C@@H](C1)N2CC[C@H](NC(=O)C1CCC(F)(F)CC1)c1ccccc1` [MARAVIROC], the EC50 in [14] is above 1 µM; in [15], 0.00448 µM.
